Screens (PubChem BioAssay)
This is a sample that favours compounds with a hit; in the whole collection about 12% have one here.
Diaphorase inh = diaphorase inhibition or chemical oxidation counter-screen | 190,000 tested, 0.69% active | AID 1217 | inhibition, % at 20 µM | diaphorase resazurin-to-resorufin fluorescence, NADH, 16 min; bacterial (C. kluyveri) enzyme, not human;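 active = primary screen inhibition at 20 µM above a set limit, cut at about 50% in these data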;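 note: plate controls were DMSO with full reaction for no effect and wells lacking NADH for full effect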
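Benchmarks: positive control wells lacking NADH, neutral wells with DMSO only. System: bacterial diaphorase enzyme (C. kluyveri). Input: 0.14 U/mL diaphorase, enzyme working solution. Detection: resorufin fluorescence, excitation 544 nm, emission 590 nm. Times: 16-min room-temperature incubation before reading.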
Diaph act CS = counter-screen for diaphorase-based assays: diaphorase activators and chemical reducers; Diaphorase/resazurin coupled assay, resorufin fluorescence, 16 min; active compounds read high; 1 = vehicle wells, 0 = NADH-free wells; activation factor at 20 µM; 190,000 tested, 0.005% active; AID 1229;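 active = diaphorase activity raised at least twofold by the compound at 20 µM; inactive = activation factor below 2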
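Material: purified diaphorase enzyme from Clostridium kluyveri; Also added: 0.114 mM NADH and 0.1 mM resazurin, final amounts; Doses: single compound dose of 20 µM, 1% DMSO final; Times: 16 min enzyme reaction, ambient temperature; Detection: resorufin fluorescence, excitation 544 nm, emission 590 nm; Measure: increased resorufin signal from activators or reducing compounds.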
L major viab = Leishmania major promastigote growth inhibition | Leishmania major promastigotes, resazurin fluorescence viability | inhibition, % at 10 µM | 200,000 tested, 9% active; in the data active = inhibition above about 50%;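 note: promastigotes grown with compound for 44 hours at 28 °C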
KCC2 mod = modulates chloride dependent transport by human KCC2. KCC2 cells, thallium flux FluoZin-2 fluorescence. AID 1456. B-score of Tl+ flux slope (higher = more flux/activation; lower = inhibition) at 10 µM. Q9H2X9. 190,000 tested, 2.2% active;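 active = thallium flux slope and its plate-corrected score both differing from the plate sample mean at a set confidence after two filtering rounds, in either direction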;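 note: slope of fluorescence scaled to starting intensity during 10 to 20 s after thallium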
Target sequence (Q9H2X9 whole entry, looked up): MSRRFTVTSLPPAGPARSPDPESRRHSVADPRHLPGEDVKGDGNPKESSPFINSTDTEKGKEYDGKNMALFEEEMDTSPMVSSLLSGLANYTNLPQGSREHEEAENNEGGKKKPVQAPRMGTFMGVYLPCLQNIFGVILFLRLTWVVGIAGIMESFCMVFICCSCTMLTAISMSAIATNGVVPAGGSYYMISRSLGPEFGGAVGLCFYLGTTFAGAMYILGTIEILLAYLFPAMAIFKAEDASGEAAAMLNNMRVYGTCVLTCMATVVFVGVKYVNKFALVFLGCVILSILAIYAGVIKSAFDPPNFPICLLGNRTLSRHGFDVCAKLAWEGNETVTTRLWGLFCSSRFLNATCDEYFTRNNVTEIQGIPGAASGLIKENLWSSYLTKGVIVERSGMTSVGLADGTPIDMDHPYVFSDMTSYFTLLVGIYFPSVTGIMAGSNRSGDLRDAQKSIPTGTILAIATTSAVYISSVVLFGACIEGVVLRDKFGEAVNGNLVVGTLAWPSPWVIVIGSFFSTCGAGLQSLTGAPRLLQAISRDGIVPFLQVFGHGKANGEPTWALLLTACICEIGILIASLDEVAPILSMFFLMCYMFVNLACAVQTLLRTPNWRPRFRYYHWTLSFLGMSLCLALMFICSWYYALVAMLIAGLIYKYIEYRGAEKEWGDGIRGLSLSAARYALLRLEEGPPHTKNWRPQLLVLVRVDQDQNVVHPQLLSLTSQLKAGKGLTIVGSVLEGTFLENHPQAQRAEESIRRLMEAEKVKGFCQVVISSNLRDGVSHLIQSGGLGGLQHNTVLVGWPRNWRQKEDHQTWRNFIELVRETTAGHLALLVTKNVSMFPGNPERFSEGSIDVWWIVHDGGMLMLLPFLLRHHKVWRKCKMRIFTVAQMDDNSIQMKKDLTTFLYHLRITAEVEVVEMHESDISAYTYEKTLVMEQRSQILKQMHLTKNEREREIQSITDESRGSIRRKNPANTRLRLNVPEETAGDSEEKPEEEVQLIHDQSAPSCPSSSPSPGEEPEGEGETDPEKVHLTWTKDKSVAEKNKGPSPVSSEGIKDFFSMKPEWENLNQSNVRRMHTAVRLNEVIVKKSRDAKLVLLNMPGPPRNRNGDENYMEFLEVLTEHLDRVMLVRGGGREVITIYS
ROMK primary = human ROMK K+ channel modulation, primary screen | P48048 | 130,000 tested, 2% active | B-score at 10 µM | Tet-inducible ROMK, thallium flux fluorescence; actives lie on both sides;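 active = signal ratio slope over the read window, or its plate-corrected B-score, at least 3 SD from the plate mean, either direction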;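 note: B-score of the F/F0 ratio slope over 7 to 12 s after thallium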
WT yeast gro inh = growth inhibition of WT yeast, mitochondrial fusion screen. inhibition, % at 10 µM. 190,000 tested, 2.1% active. mitochondrial fusion phenotypic screen, WT strain; in the data active = inhibition above about 58%; tested in S. cerevisiae
Active calls of the source: *; . = no result given.

SMILES	Diaphorase inh	Diaph act CS	L major viab	KCC2 mod	ROMK primary	WT yeast gro inh
Cc1c(/C=C/C(=O)c2ccc(Cl)s2)cnn1C	2.3	1	20.0	-0.364	.	13.7
O=C(c1ccc(Cl)cc1)N1CCC(O)(CSc2ccc(Cl)cc2Cl)CC1	16.3	0.8	4.9	0.0196	.	70.6*
CN1CCN(C(=S)c2cn(Cc3ccc(Br)cc3)c3ccccc23)CC1	11.2	0.9	52.5*	.	-0.147	78.7*
COc1ccc(C2C3C=CCC(c4cccc(-c5ccc(C)cc5)c4)C3C(=O)N2Cc2ccccc2)cc1Cl (configuration not stated)	.	.	.	0.756	.	.
Cn1cc(C(=O)c2ccc(Cl)cc2Cl)cc1C(=O)N/N=C(\N)COc1ccc(F)cc1	21.0	0.8	5.6	-2.05	-0.203	14.0
COC(=O)C1=C(C)Nc2c(c(=O)n(C)c(=O)n2C)C1c1ccc(Cl)cc1 (configuration not stated)	5.5	0.9	-1.3	-1.77	0.139	-6.3
CCOc1ccc(C2CC(c3cccc(C)c3)n3nc(N)nc3N2)cc1 (configuration not stated)	10.6	0.9	13.8	-0.427	.	3.0
O=[N+]([O-])/C=C/c1cn(Cc2ccccc2)c2ccccc12	-8.2	1.1	95.6*	0.0969	-0.77	81.5
N#C/C(=N\Nc1ccc(Cl)cc1)C(=O)c1ccccc1	23.3	0.8	-1.0	-3.46*	2.79*	.
COC(=O)C1=CN(C(C)C)C=C(C(=O)OC)C1c1cc2c(cc1Br)OCO2	18.5	0.8	99.9*	.	-0.428	6.4
Cc1ccc(C)c2[nH]c(=O)c(CN(Cc3nnnn3C3CCCCC3)CC3CCCO3)cc12 (configuration not stated)	-2.9	1	99.6*	.	.	-1.5
COc1cccc(C2C3=C(N=c4s/c(=C\c5ccccc5O)c(=O)n42)c2ccccc2CC3)c1OC (configuration not stated)	16.0	0.8	13.1	0.902	0.372	9.8
Cc1ccc(CSc2nc3c(c(N(C)C)n2)CCCC3)cc1	2.7	1	7.9	.	.	78.2*
Clc1ccc(-c2nnc(-c3ccccc3)c(N3CCSCC3)n2)cc1	3.3	1	16.4	.	.	64.7*
Clc1ccccc1CN(Cc1ccco1)Cc1nnnn1C1CCCC1	-5.2	1.1	35.1	-0.0236	.	30.6
COC(=O)CC1C(=O)NCCN1C(=O)CSc1nc2cc(Cl)ccc2o1 (configuration not stated)	2.1	1	-3.4	-0.987	-0.34	-3.2
CC(C)(C)c1cc(C(=O)O)n(Cc2ccc(Cl)cc2Cl)n1	.	.	.	-2.59	.	.
CC1SC(=Nc2ccccc2)N(S(=O)(=O)c2ccccc2)C1=O (configuration not stated)	7.5	0.9	-6.6	2.28	-0.0563	4.8
Cc1ccc(NC(=O)C(NC2CCCc3ccccc32)c2ccccc2)c([N+](=O)[O-])c1 (configuration not stated)	33.7	0.7	89.3*	-0.388	-0.0662	-3.5
CC1CCN(S(=O)(=O)c2ccc3c(c2)N(CC(=O)NCc2cccnc2)C(=O)CS3)CC1	-6.3	1.1	-3.4	-1.08	0.0225	-1.6
CCOC(=O)C1=C(C)N(C)C(C)=C(C(=O)OCC)C1c1ccsc1	3.3	1	2.4	-0.352	-0.523	6.0
Cc1ccc2nc(-c3ccc(-c4ccccn4)s3)cn2c1	.	.	.	-1.1	-0.0772	.
COc1c(C)cc(C(=O)C2CCCN(Cc3cnc(N4CCOCC4)s3)C2)cc1C (configuration not stated)	0.0	1	99.8*	-1.27	-0.849	5.3
Brc1ccccc1OCCCCCN1CCOCC1	-1.6	1	92.9*	-0.347	0.326	19.4
O=C1CC(C(=O)NCc2ccccc2)C2(CCCC2)O1 (configuration not stated)	-1.3	1	-4.6	0.756	.	65.1*
SMILES	Diaphorase inh	Diaph act CS	L major viab	KCC2 mod	ROMK primary	WT yeast gro inh
CC1(C)C2CC=C(/C=N/NC(=O)c3ccc(O)cc3)C1C2 (configuration not stated)	14.3	0.9	94.4*	0.315	.	0.4
O=C(c1ccc2c(c1)N(Cc1cccc(Cl)c1)C(=O)c1ccccc1S2(=O)=O)N1CCN(c2ccccn2)CC1	19.5	0.8	97.5*	.	-1.3	18.3
COc1cccc(/C=N/NC(=O)c2cccc([N+](=O)[O-])c2)c1OS(=O)(=O)c1ccccc1	22.3	0.8	99.6*	0.0299	.	-7.1
Cc1ccc(CSc2nnc(-c3ccc(S(=O)(=O)N4CCCC4)cc3)o2)cc1	2.0	1	5.8	-0.3	.	2.7
COc1ccc(OC)c(/C=N/NC(=O)c2ccc3nc[nH]c3c2)c1	.	.	.	-0.458	-0.000843	.
CCN1C(c2ccccc2)=C(c2ccccc2)S/C1=C\C=C1/SC(=S)N(C)C1=O	.	.	8.1	.	.	.
Cc1ccc(C2(c3noc(CN(C)CCCN4CCOCC4)n3)CCCC2)cc1	-1.1	1	49.9	-0.244	0.265	10.5
O=C1/C(=C/c2ccc([N+](=O)[O-])cc2)C=C(c2ccccc2)N1c1ccc(O)cc1	0.0	1	99.9*	-0.0216	0.27	51.4
Cc1cc(Oc2ccc3ccccc3c2)nc(SCC(=O)c2ccccc2)n1	6.1	0.9	93.1*	-1.1	0.979	1.4
COc1ccc(NC(=O)CCC(=O)c2cccs2)cc1S(=O)(=O)Nc1ccc(Cl)cc1	50.0*	0.5	6.8	-0.352	.	-7.1
Cc1cccc(N(C(=O)CCC(=O)Nc2nccs2)C(C(=O)NC(C)(C)C)c2ccc(O)cc2)c1 (configuration not stated)	17.6	0.8	-5.1	-0.392	-0.7	-7.5
COc1ccc(CN2CCN(C(=O)c3ccco3)CC2)cc1OC	15.3	0.8	-4.0	-0.0165	-0.442	-8.7
COc1cccc(CC2(CO)CCCN(Cc3cn[nH]c3-c3ccccc3)C2)c1 (configuration not stated)	-3.9	1	1.4	.	0.0729	0.0
COc1ccc(C/C(N)=N/OC(=O)C(c2ccccc2)c2ccccc2)cc1OC	25.9	0.7	64.6*	.	.	-23.6
CCOC(=O)c1c(NS(=O)(=O)c2ccc(Br)cc2)sc2c1CCC2	.	.	-5.5	118*	3.15*	65.1*
O=C(Nc1ccc2nc3n(c(=O)c2c1)CCCC3)c1ccccc1[N+](=O)[O-]	16.7	0.8	56.2*	1.23	.	-1.0
CC(=NC(C)C)C1=C(O)C(C)OC1=O (configuration not stated)	1.3	1	74.6*	0.693	0.256	-0.6
COC(=O)c1c(NC(=O)CSc2nc3ccccc3c(=O)n2Cc2ccco2)sc(C)c1C	17.6	0.8	13.6	-0.113	.	1.4
CC(C)NC(=O)C1CCN(C2CCN(Cc3nc(C(C)C)cs3)CC2)CC1	10.8	0.9	21.3	0.529	-0.0379	-2.0
CN(C(=O)/C(N=Nc1cccc(C(F)(F)F)c1)=C(\O)C(F)(F)F)c1ccccc1	24.9	0.8	-0.2	.	.	70.2*
OCCN1CCN(C(c2cccs2)c2ccc3cccnc3c2O)CC1 (configuration not stated)	32.2	0.7	52.8*	2.19	.	1.2
Cc1cc(=O)[nH]c(N/N=C/c2ccccn2)n1	4.0	1	98.8*	0.175	-0.0174	1.9
